Holding throughout (format): nucleic-acid assay
In test [1] the test system is Nucleic Acid. The test is described as follows: Induction of Escherichia coli ATCC 35218 DNA cleavage after 2 hrs by agarose gel electrophoresis. Summed up:
(§1)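 Genomic DNA was isolated from cultures grown at 37 °C (E. coli and S. aureus in nutrient broth for 24 h; A. niger in potato dextrose broth for 48 h). Extraction used Tris/EDTA/SDS lysis, phenol at 55 °C, chloroform:isoamyl alcohol and ethanol precipitation. DNA was incubated 2 h at 37 °C with compound from a 1 mg/mL DMF stock, then run on agarose in TAE at 50 V for about 30 min against marker and untreated-DNA lanes.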

For test [2], the system named is Nucleic Acid. As to the kind of experiment: Induction of Staphylococcus aureus 6538 DNA cleavage after 2 hrs by agarose gel electrophoresis. Summed up:
as §1

Test [3] deals with Nucleic Acid. The test is described as follows: Induction of Aspergillus niger DNA cleavage after 2 hrs by agarose gel electrophoresis. Summed up:
as §1

Calls of active or inactive are those of the source. No cut-off for these calls is given here.

With `COc1cc2c(cc1OC)C(Cc1cc(=O)oc3cc(C)ccc13)NCC2` (stereo unspecified), the outcome in the test on Nucleic Acid [1], in the test on Nucleic Acid [2] and in the test with Nucleic Acid [3] was inactive.

`Cc1ccc2c3c(c(=O)oc2c1)CN1CCc2ccccc2C1C3` (stereo unspecified): the outcome with Nucleic Acid [1], in the test on Nucleic Acid [2] and with Nucleic Acid [3] was inactive.

In the case of `Cc1ccc2oc(=O)c3c(c2c1)CC1c2ccccc2CCN1C3` (stereo unspecified), the outcome in the test with Nucleic Acid [1], in the test with Nucleic Acid [2] and in the test on Nucleic Acid [3] was inactive.

With `O=c1oc2c(ccc3ccccc32)c2c1CN1CCc3ccccc3C1C2` (stereo unspecified), the result in the test on Nucleic Acid [1] was inactive. The result in the test on Nucleic Acid [2] and in the test on Nucleic Acid [3] was Active.

Turning to `COc1cc2c(cc1OC)C(Cc1cc(=O)oc3ccc(C)cc13)NCC2` (stereo unspecified), the result in the test with Nucleic Acid [1], in the test on Nucleic Acid [2] and in the test with Nucleic Acid [3] was inactive.

On to `COc1cc2c(cc1OC)C1Cc3c(c(=O)oc4cc(C)ccc34)CN1CC2` (stereo unspecified), for which the outcome in the test on Nucleic Acid [1], in the test on Nucleic Acid [2] and with Nucleic Acid [3] was inactive.

In the case of `Cc1ccc2oc(=O)cc(CC3NCCc4ccccc43)c2c1` (stereo unspecified), the result in the test with Nucleic Acid [1], in the test on Nucleic Acid [2] and in the test on Nucleic Acid [3] was inactive.

In the case of `COc1cc2c(cc1OC)C1Cc3c(c(=O)oc4ccc(C)cc34)CN1CC2` (stereo unspecified), the outcome with Nucleic Acid [1], in the test with Nucleic Acid [2] and in the test with Nucleic Acid [3] was inactive.

`O=c1cc(CC2NCCc3ccccc32)c2ccc3ccccc3c2o1` (stereo unspecified): in the test with Nucleic Acid [1], the result was inactive. In addition, the result in the test with Nucleic Acid [2] and in the test with Nucleic Acid [3] was Active.

Consider `Cc1ccc2c(CC3NCCc4ccccc43)cc(=O)oc2c1` (stereo unspecified), for which the outcome in the test on Nucleic Acid [1], in the test with Nucleic Acid [2] and with Nucleic Acid [3] was inactive.

For the molecule `COc1cc2c(cc1OC)C1Cc3c(c(=O)oc4c3ccc3ccccc34)CN1CC2` (stereo unspecified), in the test with Nucleic Acid [1], the result was inactive. Further, the outcome in the test with Nucleic Acid [2] and in the test with Nucleic Acid [3] was Active.

Consider `COc1cc2c(cc1OC)C(Cc1cc(=O)oc3c1ccc1ccccc13)NCC2` (stereo unspecified), for which the result in the test on Nucleic Acid [1] was inactive. The outcome in the test on Nucleic Acid [2] and in the test with Nucleic Acid [3] was Active.

Values taken from ChEMBL document CHEMBL1240416, “Synthesis, structure and DNA cleavage studies of coumarin analogues of tetrahydroisoquinoline and protoberberine alkaloids” (Eur J Med Chem, 2010).
